Source: PubChem BioAssay (Johns Hopkins Ion Channel Center)
Rows were chosen to be rich in hits. Some 3.5% of all compounds tested hit in one or more screens of this group.
MrgX1 allo act = human MrgX1 positive allosteric modulation, primary screen; MrgX1-HEK293, Fluo-4 calcium flux, FDSS; active compounds read high; B-score at 10 µM; 310,000 compounds, 0.63% hits; AID 588675;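 active = plate-corrected calcium response at least 3 library SD above typical, normal starting fluorescence, not activating the receptor alone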;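 also: compound read alongside a low EC10 to EC30 dose of BAM8-22 agonist; peak minus trough fluorescence over baseline measured at the second addition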
Target sequence (Q96LB2 whole entry, looked up): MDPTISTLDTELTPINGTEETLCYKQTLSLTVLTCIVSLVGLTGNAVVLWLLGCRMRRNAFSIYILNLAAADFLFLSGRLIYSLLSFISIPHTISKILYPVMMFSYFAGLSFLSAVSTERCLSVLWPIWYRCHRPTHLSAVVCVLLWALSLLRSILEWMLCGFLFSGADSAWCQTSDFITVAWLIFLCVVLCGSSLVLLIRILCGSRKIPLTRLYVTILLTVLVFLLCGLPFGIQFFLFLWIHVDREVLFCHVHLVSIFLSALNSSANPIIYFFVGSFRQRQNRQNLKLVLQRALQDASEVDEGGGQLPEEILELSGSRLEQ
MrgX1 antag = human MrgX1 receptor antagonism, primary screen | B-score at 10 µM | 310,000 compounds, 1.3% hits | MRGX1-HEK293 calcium flux, Fluo-4, BAM8-22 antagonism; active compounds read low;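 active = calcium-response B-score plate-corrected more than 3 library SD below zero, starting fluorescence within 5 deviations, no agonist response on first addition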;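 also: peak minus trough fluorescence over baseline after final BAM8-22 challenge near maximal dose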
RGS4 inh = human RGS4 inhibition; P49798; HEK293 M3R/RGS4 inducible, Fluo-4 calcium flux; active compounds read high; triggered by carbachol at its EC20; B-score at 10 µM; 310,000 compounds, 0.45% hits; AID 463165;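 active = B-score, a plate-corrected calcium signal, over three deviations above library mean, with baseline fluorescence within five deviations of library mean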;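 also: RGS4 expression induced by doxycycline in cells with stable M3 receptor; B-score is computed from the integrated fluorescence ratio over baseline after carbachol; higher B-score means a larger calcium signal and so more RGS4 inhibition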
Target sequence (P49798 whole entry, looked up): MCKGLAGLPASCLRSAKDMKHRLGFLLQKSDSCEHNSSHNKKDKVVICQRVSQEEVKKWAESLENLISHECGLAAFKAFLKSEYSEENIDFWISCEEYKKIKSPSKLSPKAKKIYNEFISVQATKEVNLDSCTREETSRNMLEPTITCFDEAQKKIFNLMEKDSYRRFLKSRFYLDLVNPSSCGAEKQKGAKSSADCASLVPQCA
RGS4 pot = potentiators or activators of RGS4; 310,000 compounds, 0.92% hits; HEK293 M3R/inducible RGS4, carbachol calcium flux Fluo4; active compounds read low; B-score at 10 µM;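 active = B-score of the integrated calcium signal more than 4 SD below the library mean, with starting fluorescence not abnormally high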;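 also: negative B-score means reduced calcium response which marks RGS4 activation or potentiation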
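System – HEK293 FlpIn-TREx cells, stable M3R, doxycycline-inducible RGS4 · Reagent – ECmax carbachol challenge · Times – compound preincubation 20 min at room temperature before agonist · Technique – Fluo4 fluorescence kinetic imaging of calcium · Measure – B score of integrated Fluo4 ratio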
MrgX1 agonist = agonists of human MrgX1 receptor. Q96LB2. MrgX1-HEK293 cells, Fluo-4 calcium fluorescence, agonist mode; active compounds read high. B-score at 10 µM. 310,000 compounds, 0.44% hits;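 active = calcium response B-score plate-corrected fluorescence ratio at least 3 library SD, with starting fluorescence B-score inside 5 SD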
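Assay system: stable human MrgX1 HEK293 cell line. Quantity: 15,000 cells per well. Schedule: cells plated overnight, dye loaded 0.5 h 37 °C, 0.5 h room temperature. Detection: Fluo-4 NW calcium-flux fluorescence, kinetic read. Read-out basis: peak-minus-minimum fluorescence over baseline, converted to B scores. Control set: positive and negative control wells on each plate.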
RGS4 inh valid = validation of RGS4 inhibitors; shares compounds with RGS4 inh; HEK293 M3R/RGS4, carbachol calcium Fluo-4 fluorescence; carbachol added at its EC20; 0 = buffer wells, 100 = carbachol control; calcium response, % at 10 µM; 1,700 compounds, 65% hits;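 active = duplicate-averaged calcium response above the buffer-only control mean plus 5 SD of those controls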;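 also: integrated fluorescence ratio F max minus min over baseline F0; higher response in RGS4-induced cells means RGS4 inhibition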
RGS4 uninduced = counter-screen for RGS4 inhibitors: effect in non-induced cells; shares compounds with RGS4 inh; HEK293 M3R non-induced, carbachol calcium Fluo-4; submaximal (EC20) carbachol stimulus; buffer wells 0%, carbachol control wells 100%; activity (percent), % at 10 µM; 1,900 compounds, 20% hits; AID 493000; call rule not given here;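 also: RGS4 induction absent so cells express M3R without RGS4; higher means more calcium signal and flags a non-specific hit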
M3R basal Ca ctr = signal in non-induced cells without carbachol, RGS4 inhibitor counter-screen | calcium response (agonist-mode artifact), % at 10 µM | AID 493001 | 1,900 compounds, 22% hits | shares compounds with RGS4 inh | HEK293 M3R/RGS4 non-induced, Fluo-4 calcium, no carbachol; normalised: buffer wells 0%, carbachol wells 100%;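 active = duplicate-averaged calcium rise in uninduced cells above buffer wells' mean plus 5 SD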
An asterisk follows results filed as active; i = inactive; · = no result shown.

SMILES	MrgX1 allo act	MrgX1 antag	RGS4 inh	RGS4 pot	MrgX1 agonist	RGS4 inh valid	RGS4 uninduced	M3R basal Ca ctr
COc1ccc(N2CCN(Cc3nc(N)nc(Nc4ccc(C)c(Cl)c4)n3)CC2)cc1	i	i	i	i	i	i	i	i
CCOC(=O)[C@@H]1[C@H]2COc3ccc(Br)cc3[C@@H]2N2C(=O)N(c3ccc(Cl)cc3)C(=O)[C@]12C	i	i	i	i	i	·	i	i
O=Cc1cn(CC(O)Cn2cc(C=O)c3ccccc32)c2ccccc12	i	i	i	i	i	·	·	·
COc1ccc(-c2cc(=O)c3c(O)c(OC)c(O)cc3o2)cc1	i	i	i	i	i	·	·	·
O=C(O)C(c1ccccc1)N1C(=O)/C(=C\c2ccc(-c3ccc(Br)cc3)o2)SC1=S (configuration not stated)	·	·	9.6*	-7.8*	·	9.0%*	i	234%*
O=C(c1ccccc1[N+](=O)[O-])N1CCC(Cc2ccccc2)CC1	i	i	i	i	i	·	·	·
Cc1ccc(Nc2nc(N)nc(CN3CCN(c4ccccc4)CC3)n2)cc1Cl	i	i	6.6*	i	i	14%*	i	i
O=C(Nc1ccc(-c2nc3c(ccc4ccccc43)o2)cc1)c1ccco1	i	i	i	i	i	·	·	·
CC(C)(C)c1ccc(/C=C(\c2nc3ccccc3[nH]2)S(=O)(=O)c2ccccc2)cc1	i	i	i	i	i	i	i	i
Cc1cccc2sc(NNC(=O)c3ccc(S(=O)(=O)N4CC(C)CC(C)C4)cc3)nc12 (configuration not stated)	i	i	6.5*	i	i	10%*	i	i
Cc1cccc(NCC(=O)N/N=C\c2cccc(Oc3ccccc3)c2)c1	i	i	i	i	i	·	i	i
CC12CCC3(CO)COC(c4ccccc4O1)C2C3 (configuration not stated)	i	i	i	i	i	·	·	·
COc1ccc(C2(c3ccc(O)cc3O)CC(c3ccccc3Cl)NC(=S)N2)cc1 (configuration not stated)	i	i	10*	i	i	36%*	i	i
CC1=NOC(=O)/C1=C/c1ccc(O)c(Cl)c1	i	i	8.2*	i	37*	17%*	i	50%*
O=C(Nc1ccc2c(c1)OCCO2)c1cccnc1Oc1ccccc1	i	i	4.7*	i	i	5.5%*	i	i
C#CCOc1c(Cl)cc(/C=C2/C(=O)ON=C2C)cc1OC	i	i	i	i	i	·	·	·
O=C(c1cc2cc(Cl)ccc2[nH]1)N1CCN(Cc2ccc3c(c2)OCO3)CC1	i	i	i	i	i	·	·	·
Cc1ccc2cc(CN(C(=O)c3ccco3)c3ccccc3)c(=O)[nH]c2c1	i	i	5.4*	i	i	i	i	i
N#Cc1ccc(/C=C/C(=O)c2ccco2)cc1	i	i	i	i	i	·	·	·
Cc1ccc(S(=O)(=O)N/N=C2/CC(c3ccccc3)Oc3ccccc32)cc1[N+](=O)[O-] (configuration not stated)	i	i	i	i	i	·	·	·
CN(C)C=NC(=O)c1ccc(N2CCN(c3ncc(C(F)(F)F)cc3Cl)CC2)cc1	i	i	8.2*	i	i	18%*	i	i
CCC(=O)Nc1ccc(/C(C)=N/NC(=O)c2c(-c3ccccc3Cl)noc2C)cc1	i	i	i	i	i	·	·	·
COc1ccccc1CN=C1NC(=O)C(CC(=O)Nc2ccc(C(C)=O)cc2)S1 (configuration not stated)	i	i	i	i	i	i	i	i
O=C(CC1C(=O)NCCN1C(=O)c1ccc(Cl)cc1)Nc1ccc(F)cc1 (configuration not stated)	i	i	i	i	i	i	i	i
COC(=O)c1cc(=O)n(CCc2ccccc2F)c(=Nc2ccc(F)c(Cl)c2)s1	i	i	i	i	i	·	·	·
SMILES	MrgX1 allo act	MrgX1 antag	RGS4 inh	RGS4 pot	MrgX1 agonist	RGS4 inh valid	RGS4 uninduced	M3R basal Ca ctr
CC(=O)/C=C/c1ccc2ccccc2n1	i	i	25*	i	i	50%*	i	i
COc1cc([N+](=O)[O-])cc2sc(NC(=O)C3CC3)nc12	i	i	i	i	i	·	·	·
CC1(C)CC(=O)C(C2C3=C(CC(C)(C)CC3=O)Oc3ccccc32)C(=O)C1 (configuration not stated)	i	i	i	i	i	·	·	·
CC(=O)Nc1ccc2c(c1)nc(CCNC(=O)c1ccco1)n2C	i	i	i	i	i	i	i	i
COc1ncnc2sc(-c3ccccc3)cc12	i	i	i	i	i	·	·	·
Cc1c(NC(=O)c2cc(-c3cccs3)nc3ccccc23)c(=O)n(-c2ccccc2)n1C	i	i	i	i	i	·	·	·
C#CCOCCOCCOCCNc1nc(N2CCN(C(=O)C([C@@H](C)CC)n3cc(C(N)CO)nn3)CC2)nc(N2CCN(C(=O)C([C@@H](C)CC)n3cc(C(N)COC(=O)C(F)(F)F)nn3)CC2)n1 (some centres not stated)	i	i	i	i	i	·	·	·
O=C(CC1(O)C(=O)Nc2ccccc21)c1cccc(Br)c1 (configuration not stated)	i	i	i	i	i	·	·	·
Cc1ccc(C=Nc2ccc(N(C)C)cc2)o1	i	i	5.3*	i	i	10%*	i	i
COCCNC(=S)N(CCO)Cc1cc2cc3c(cc2[nH]c1=O)OCCO3	i	i	i	i	i	i	i	i
COc1ccccc1CN(Cc1cc2cc(C)ccc2[nH]c1=O)Cc1nnnn1Cc1ccco1	i	i	i	i	i	·	i	i
O=C(C1CCC(Cn2c(=S)[nH]c3ccccc3c2=O)CC1)N1CCN(c2ccccn2)CC1 (configuration not stated)	i	i	i	i	i	·	·	·
